Screens deposited in PubChem BioAssay by several laboratories.
Runt-CBFb FRET – blocks binding of human RUNX1 Runt domain to CBFb; 220,000 tested, 0.46% active; AID 1496; inhibition, % at 20 µM; Q01196+Q13951; Cerulean-Runt/Venus-CBFb FRET ratio 530/480, 1 h;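 active means inhibition over about 50% at 20 µM in the single-dose screen, limit read from the data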;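 further: 0% = DMSO wells and 100% = excess unlabeled CBFb competitor control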
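test system = Cerulean-Runt domain fusion protein, energy donor | probe or stimulus = Venus-CBFb binding partner, 100 nM | incubation = two 1 h room-temperature incubations shielded from light | detection = fluorescence energy transfer, 422 nm excitation, 530/480 nm emission | measure = loss of energy transfer signal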
Hck-Nef inh – human Hck-Nef kinase inhibition; P08631; Recombinant Hck-YEEI plus Nef, Z-Lyte FRET kinase assay; inhibition, % at 20 µM; 220,000 tested, 0.68% active;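 active means Hck-Nef kinase inhibition above about 50%, limit read from the data; inactive means inhibition below that limit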;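 further: 0% = DMSO with Hck plus Nef and 100% = Hck alone without Nef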
Target sequence (P08631 whole entry, looked up): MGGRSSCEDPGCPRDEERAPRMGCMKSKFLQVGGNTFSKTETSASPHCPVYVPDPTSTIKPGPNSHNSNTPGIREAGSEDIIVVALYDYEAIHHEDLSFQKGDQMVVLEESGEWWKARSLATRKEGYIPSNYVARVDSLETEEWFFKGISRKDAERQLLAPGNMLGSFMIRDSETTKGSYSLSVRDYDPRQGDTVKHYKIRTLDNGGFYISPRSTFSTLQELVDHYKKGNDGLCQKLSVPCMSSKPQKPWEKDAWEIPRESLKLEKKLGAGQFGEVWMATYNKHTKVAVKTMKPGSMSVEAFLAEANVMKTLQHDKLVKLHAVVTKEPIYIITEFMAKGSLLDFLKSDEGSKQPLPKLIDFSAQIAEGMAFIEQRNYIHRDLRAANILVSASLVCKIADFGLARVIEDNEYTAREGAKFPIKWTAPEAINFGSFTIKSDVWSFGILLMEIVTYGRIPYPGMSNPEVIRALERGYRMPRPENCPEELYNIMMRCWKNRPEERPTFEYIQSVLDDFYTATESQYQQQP
RanGTP-Impb inh – inhibitors of RanGTP-importin-beta interaction, primary screen, biochemical, FRET, CFP-Ran, YFP-importin-beta, homogeneous. inhibition, % (concentration not given with the values). 300,000 tested, 1.1% active. AID 2216. cell-free CFP-Ran/YFP-importin-beta FRET ratio;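 active means more than half of the replicate wells show a fall in the fluorescence ratio signal beyond about 16%, limit read from the data, passing the limit was not always enough; inconclusive means exactly half of the replicate wells pass the set limit; inactive means fewer than half of replicates pass the limit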;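 further: 0% = DMSO wells and 100% = Ran loaded with GDP instead of GTP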
Runt-SMMHC FRET – inhibitors of human RUNX1 Runt domain binding to CBFb-SMMHC; 220,000 tested, 0.74% active; Q01196+Q13951; Cerulean-Runt/Venus-CBFb-SMMHC FRET ratio 530/480, 1 h; inhibition, % at 20 µM;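 active means mean inhibition across duplicate retests at 20 µM reaching about 50%, limit read from the data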;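 further: 0% = DMSO wells and 100% = wells with excess untagged CBFb-SMMHC; inhibitors lower the FRET ratio by blocking Runt binding to CBFb-SMMHC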
PfM18AAP inh – blocks P. falciparum M18 aspartyl aminopeptidase. recombinant PfM18AAP, H-Glu-NHMec fluorogenic cleavage. inhibition, % at 7.35 µM. 290,000 tested, 1.2% active;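 active means inhibition above the campaign mean inhibition over all tested compounds plus 3 SD, cut at about 28% in these data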;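 further: 0% = plate median of test compound wells and 100% = 2 mM ZnCl2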
RBBP9 inh – inhibitors of human serine hydrolase RBBP9; O75884; recombinant RBBP9, FP-Rh probe fluorescence polarization; inhibition, % at 7.94 µM; 220,000 tested, 0.2% active; AID 1515;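 active means inhibition above the campaign mean of all tested compounds plus 3 SD, cut at about 14% in these data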;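 further: plate controls were DMSO wells with RBBP9 for no effect and wells lacking RBBP9 protein for full effect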
Target sequence (O75884 whole entry, looked up): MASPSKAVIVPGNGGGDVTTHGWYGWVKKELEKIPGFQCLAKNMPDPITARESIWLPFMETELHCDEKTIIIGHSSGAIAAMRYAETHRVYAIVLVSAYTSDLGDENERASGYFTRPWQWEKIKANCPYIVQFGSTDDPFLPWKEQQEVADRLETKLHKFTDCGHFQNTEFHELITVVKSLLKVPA
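Measured by – fluorescence polarization · Test system – RBBP9 protein · Input – 2.5 µM RBBP9 dispensing solution, before mixing · Measure – percent inhibition from mP, scaled between DMSO and no-protein wells · Benchmarks – DMSO-treated enzyme wells and wells lacking RBBP9 · Times – preincubation 30 min plus labeling 45 min at 25 °C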
Starred values were filed as active, the others as inactive; ? = inconclusive; . = no result given. Most compounds without a hit are left out; they make up all but 2.9% or so of the library.

SMILES | Runt-CBFb FRET | Hck-Nef inh | RanGTP-Impb inh | Runt-SMMHC FRET | PfM18AAP inh | RBBP9 inh
CCc1ccc(/C=C2\Oc3cc(OS(C)(=O)=O)ccc3C2=O)cc1 | -8 | 1 | 3 | -6 | -4 | -4
COc1cccc(C2C(C#N)=C(N)Oc3cc(N)ccc32)c1OC (stereo unspecified) | 72* | -10 | 105* | 100* | 5 | 7
Cc1nc2cc3nc(C)sc3cc2s1 | 36 | 13 | 0 | 26 | 29* | -8
O=C(CSc1ncnc2c1oc1ccccc12)Nc1ccc2c(c1)OCCO2 | . | 7 | 5 | . | -3 | -2
CCOC(=O)c1c(NC(=O)CSc2ncccn2)sc2c1CCN(Cc1ccccc1)C2 | 106* | 1 | 135* | 151* | 12 | -18
CC(=O)Nc1c(O)c2ccccc2[nH]c1=O | 18 | 22 | -7 | 12 | 24 | 2
CC(C(Sc1ccccc1N)c1ccccc1)[N+](=O)[O-] (stereo unspecified) | 48 | -5 | 1 | 24 | 31* | -7
CCCOc1ccc(CC(=O)NCCc2ccccc2)cc1OC | . | . | -2 | . | -18 | .
Cn1c(=O)n(C)c2cc(/C=C(/C#N)C(=O)NCc3ccco3)ccc21 | 0 | 23 | 0 | 2 | -4 | -7
CCN(CC)c1ccc(/C=N/N=C(N)N)c(O)c1 | -1 | -4 | 8 | -22 | 29* | -9
O=C(Nc1ccc(Cc2ccncc2)cc1)c1cccc([N+](=O)[O-])c1 | 1 | -1 | 1 | 1 | -6 | -12
COc1ccc2c(-c3ccccc3)cc(=S)[nH]c2c1 | . | . | 3 | . | 4 | .
CCNC(=O)C1CCCN1C(=O)C(CCCN=C(N)N)NC(=O)C(CC(C)C)NC(=O)C(Cc1cn(Cc2ccccc2)cn1)NC(=O)C(Cc1ccc(O)cc1)NC(=O)C(CO)NC(=O)C(Cc1c[nH]c2ccccc12)NC(=O)C(Cc1cnc[nH]1)NC(=O)C1CCC(=O)N1 (stereo unspecified) | . | . | -2 | . | 1 | .
CCCC(=O)Nc1nn(C)c2nc3c(C)cccc3cc12 | 20 | 8 | 31* | 39 | 0 | -4
CCN(CC)CCCNC(=O)C1CCC(CNS(=O)(=O)c2ccc(Cl)cc2)CC1 (stereo unspecified) | . | . | 2 | . | 1 | .
Cc1ccccc1Cn1cc(NC(=O)c2cc3nc(-c4ccco4)cc(C(F)(F)F)n3n2)cn1 | -5 | 4 | 30* | -86 | -17 | -12
O=C1CC(=O)CC(c2ccco2)C1 | 2 | -7 | . | 0 | 28* | -4
COc1ccc2cc(C(C)C(=O)Nc3cccc(S(=O)(=O)N(C)C)c3)ccc2c1 (stereo unspecified) | . | . | ? | . | -1 | .
CC1(C)OC(=O)C(=Cc2ccc(-c3ccc(S(N)(=O)=O)cc3)o2)C(=O)O1 | 8 | 58* | -2 | 18 | 13 | -4
CCOc1ccccc1/C=N/Nc1ccnc(=O)[nH]1 | . | . | 2 | . | -13 | .
COc1ccccc1NC(=O)c1sc2nc(N3CCOCC3)c3c(c2c1N)CCCC3 | . | . | -2 | . | 27 | .
COc1cccc(C(=O)Nn2cnnc2)c1 | -1 | 23 | 0 | 2 | 30* | -5
CCOC(=O)Cc1csc(NC(=O)Cc2ccc(Cl)cc2)n1 | 1 | -1 | -4 | 1 | -4 | -14
O=C(N/C(=C\c1ccco1)C(=O)N1CCCC1)c1ccccc1 | . | . | -3 | . | 32* | .
Oc1ccc(/C=N/Nc2nc(-c3cccnc3)nc3ccccc23)c(O)c1 | -6 | -22 | 0 | -25 | 30* | 8
SMILES | Runt-CBFb FRET | Hck-Nef inh | RanGTP-Impb inh | Runt-SMMHC FRET | PfM18AAP inh | RBBP9 inh
CCC(C)Sc1ccc(-c2nc3cnccn3c2NC2CCCCC2)cc1 (stereo unspecified) | . | . | 30* | . | . | .
CCn1nc(NC(=O)C(C)(C)C)c2cc3cccc(C)c3nc21 | . | . | 47* | . | -3 | .
CCN(CC)CC(=O)Nc1scc2c1c(=O)oc1ccccc12 | 3 | 3 | -5 | -3 | -14 | -6
N#CC1=C(N)Oc2cc(O)ccc2C1c1ccccc1 (stereo unspecified) | 49 | -8 | 53* | 65* | 7 | -14
COc1cc(/C=C2\SC(N)=NC2=O)ccc1OCC(=O)Nc1ccc(C)cc1 | -8 | 93* | -4 | -30 | 5 | -11
N#CC1(C#N)C(c2ccccc2)OC23CCCCC2C1(C#N)C(=N)O3 (stereo unspecified) | 33 | 6 | 42* | 61 | 13 | 8
Cc1sc(N)nc1C12CC3CC(CC(C3)C1)C2 | 10 | 19 | ? | 4 | 6 | -8
N#Cc1ccc(/C=N/NC(=O)c2cccc(S(=O)(=O)N3CCOCC3)c2)cc1 | 1 | -15 | 32* | -1 | 13 | 7
O=C(CCN1C(=O)/C(=C/c2ccccc2Cl)SC1=S)NC1C=CS(=O)(=O)C1 (stereo unspecified) | . | . | 2 | . | 9 | .
COCCCn1c(=O)/c(=C\c2ccc(OC(F)F)c(OC)c2)s/c1=C(/C#N)C(N)=O | -89 | 8 | -173 | 81* | 1 | 3
CNc1nnc(-c2cc3cc(Cl)ccc3oc2=O)s1 | -74 | -2 | -56 | -195 | 13 | 3
O=C(NCCc1cnc[nH]1)c1ccc(-c2ccccc2)cc1 | . | . | 1 | . | 7 | .
CC(C)=CCc1c(O)cc(O)c2c(=O)c(O[C@@H]3O[C@@H](C)[C@H](O)[C@@H](O)[C@H]3O)c(-c3ccc(O)cc3)oc12 | . | . | 1 | . | . | .
CCOC(=O)c1c(NC(=O)COc2ccc3ccc(=O)oc3c2)sc(C(=O)N(C)C)c1C | . | . | 6 | . | -6 | .
Cc1cccnc1NC(=O)C(c1ccccc1)c1ccccc1 | . | . | 0 | . | 2 | .
Cc1ccc(/C=N/n2cc(-c3ccccc3)[nH]c2=S)s1 | . | 17 | -1 | 19 | 53* | -11
CSc1cccc(CNC(=O)C2CCC(=O)N(CCCN3CCCC3=O)C2)c1 (stereo unspecified) | . | . | -3 | . | -2 | .
CCOC(=O)/C(C#N)=C\c1ccc(OC)c(OC)c1 | -2 | 28 | ? | 0 | 2 | -4
O=C(O)CN1C(=O)C2C3CC(C2C1=O)C1C(c2ccc(F)cc2)c2sc(=O)[nH]c2SC31 (stereo unspecified) | 33 | 24 | 79* | 26 | 20 | -4
COCCN(CCOC)c1cc(C)c(C#N)c2nc3ccccc3n12 | 53* | 6 | 57* | 63* | 0 | -4
CCOC(=O)N1CCN(Cc2cc(Cl)c3cccnc3c2O)CC1 | 4 | 17 | 44* | -6 | 3 | 0
CCn1nc(NC(=O)c2ccncc2)c2cc3ccc(C)cc3nc21 | 8 | 4 | 24* | 8 | 1 | 3
COC(=O)c1c(NC(C)=O)sc2c1CCN(Cc1ccccc1)C2 | . | . | 91* | . | 5 | .
